In brackets after ≈: the same amount, converted by molar mass.
Experiments:
Format in all cases: functional
[1] = test system: Staphylococcus aureus; assay: Antibacterial activity against erythromycin-susceptible Staphylococcus aureus ATCC 25923 by broth microdilution method
How it was run: (§1)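 Broth microdilution MIC following the NCCL-recommended method. Panel of sensitive and resistant Gram-positive strains: S. pyogenes S2 (erythromycin-susceptible clinical isolate), S. aureus ATCC25923 and S. pneumoniae ATCC49619 (erythromycin-susceptible). Azithromycin and clarithromycin were run alongside as references.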

[2] = test system: Streptococcus pneumoniae; assay: Antibacterial activity against erythromycin-resistant Streptococcus pneumoniae B1 expressing ermB gene by broth microdilution method
How it was run: (§2)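 MICs measured in vitro by broth microdilution following NCCL recommendations, against a Gram-positive panel of sensitive and resistant strains. Azithromycin and clarithromycin were tested alongside as references.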

[3] = test system: Staphylococcus aureus; assay: Antibacterial activity against clinically isolated penicillin-resistant Staphylococcus aureus by broth microdilution method
How it was run: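 Clinical penicillin-resistant S. aureus isolate, not further characterized, tested in a Gram-positive panel. MIC was measured by broth microdilution following NCCL recommendations, with azithromycin and clarithromycin as references.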

[4] = test system: Streptococcus pneumoniae; assay: Antibacterial activity against erythromycin-resistant Streptococcus pneumoniae AB11 expressing ermB and mefA genes by broth microdilution method; how it was run: as §2
[5] = test system: Staphylococcus aureus; assay: Antibacterial activity against methicillin-susceptible Staphylococcus aureus ATCC 29213 by broth microdilution method; how it was run: as §2
[6] = test system: Streptococcus pneumoniae; assay: Antibacterial activity against erythromycin-susceptible Streptococcus pneumoniae ATCC 49619 by broth microdilution method; how it was run: as §1
[7] = test system: Streptococcus pneumoniae; assay: Antibacterial activity against erythromycin-resistant Streptococcus pneumoniae A22072 expressing mefA gene by broth microdilution method; how it was run: as §2
[8] = test system: Streptococcus pyogenes; assay: Antibacterial activity against clinically isolated erythromycin-susceptible Streptococcus pyogenes S2 by broth microdilution method; how it was run: as §1
[9] = test system: Streptococcus pyogenes; assay: Antibacterial activity against clinically isolated erythromycin-resistant Streptococcus pyogenes R2 by broth microdilution method; how it was run: as §2

| SMILES | MIC [1] | MIC [2] | MIC [3] | MIC [4] | MIC [5] | MIC [6] | MIC [7] | MIC [8] | MIC [9] |
| --- | --- | --- | --- | --- | --- | --- | --- | --- | --- |
| CC[C@H]1OC(=O)[C@@H](C)[C@H](O[C@@H]2C[C@](C)(OC)[C@H](OC(=O)NNC(=O)/C=C/c3ccc(OC)c(OC)c3)[C@@H](C)O2)[C@H](C)[C@H](O[C@H]2O[C@@H](C)C[C@@H](N(C)C)[C@@H]2O)[C@@](C)(O)C[C@H](C)CN(C)[C@@H](C)[C@H](OC(=O)NCc2ccccc2)[C@@]1(C)O | 0.5 µg/mL (≈ 0.442 µM) | 64 µg/mL (≈ 56.6 µM) | 2 µg/mL (≈ 1.77 µM) | 64 µg/mL (≈ 56.6 µM) | 4 µg/mL (≈ 3.54 µM) | 0.06 µg/mL (≈ 0.0531 µM) | 2 µg/mL (≈ 1.77 µM) | 0.25 µg/mL (≈ 0.221 µM) | 64 µg/mL (≈ 56.6 µM) |
| CC[C@H]1OC(=O)[C@@H](C)[C@H](O[C@H]2C[C@@](C)(OC)[C@@H](OC(=O)NNC(=O)/C=C/c3ccc(Cl)cc3)[C@H](C)O2)[C@@H](C)[C@H](O[C@H]2O[C@@H](C)C[C@@H](N(C)C)[C@@H]2O)[C@@](C)(O)C[C@H](C)CN(C)[C@@H](C)[C@@H]2OC(=O)O[C@@]12C | 8 µg/mL (≈ 8.02 µM) | 8 µg/mL (≈ 8.02 µM) | 8 µg/mL (≈ 8.02 µM) | 8 µg/mL (≈ 8.02 µM) | 8 µg/mL (≈ 8.02 µM) | 4 µg/mL (≈ 4.01 µM) | 0.5 µg/mL (≈ 0.501 µM) | 1 µg/mL (≈ 1 µM) | 32 µg/mL (≈ 32.1 µM) |
| CC[C@H]1OC(=O)[C@@H](C)[C@H](O[C@H]2C[C@@](C)(OC)[C@@H](OC(=O)NNC(=O)/C=C/c3ccccc3F)[C@H](C)O2)[C@@H](C)[C@H](O[C@H]2O[C@@H](C)C[C@@H](N(C)C)[C@@H]2O)[C@@](C)(O)C[C@H](C)CN(C)[C@@H](C)[C@@H]2OC(=O)O[C@@]12C | 4 µg/mL (≈ 4.08 µM) | 16 µg/mL (≈ 16.3 µM) | 16 µg/mL (≈ 16.3 µM) | 32 µg/mL (≈ 32.6 µM) | 8 µg/mL (≈ 8.15 µM) | 8 µg/mL (≈ 8.15 µM) | 2 µg/mL (≈ 2.04 µM) | 0.25 µg/mL (≈ 0.255 µM) | 64 µg/mL (≈ 65.2 µM) |
| CC[C@@H]1OC(=O)[C@H](C)[C@@H](O[C@H]2C[C@@](C)(OC)[C@@H](OC(=O)NNC(=O)/C=C/c3ccccc3)[C@H](C)O2)[C@@H](C)[C@@H](O[C@@H]2O[C@H](C)C[C@H](N(C)C)[C@H]2O)[C@](C)(O)C[C@@H](C)CN(C)[C@H](C)[C@@H](OC(=O)NCc2ccc(OC)cc2)[C@]1(C)O | 1 µg/mL (≈ 0.909 µM) | 2 µg/mL (≈ 1.82 µM) | 4 µg/mL (≈ 3.64 µM) | 8 µg/mL (≈ 7.27 µM) | 4 µg/mL (≈ 3.64 µM) | 0.25 µg/mL (≈ 0.227 µM) | 0.25 µg/mL (≈ 0.227 µM) | 0.25 µg/mL (≈ 0.227 µM) | 32 µg/mL (≈ 29.1 µM) |
| CC[C@H]1OC(=O)[C@@H](C)[C@H](O[C@H]2C[C@@](C)(OC)[C@@H](OC(=O)NNC(=O)/C=C/c3ccccc3OC)[C@H](C)O2)[C@@H](C)[C@H](O[C@H]2O[C@@H](C)C[C@@H](N(C)C)[C@@H]2O)[C@@](C)(O)C[C@H](C)CN(C)[C@@H](C)[C@@H]2OC(=O)O[C@@]12C | 2 µg/mL (≈ 2.01 µM) | 4 µg/mL (≈ 4.03 µM) | 8 µg/mL (≈ 8.05 µM) | 2 µg/mL (≈ 2.01 µM) | 4 µg/mL (≈ 4.03 µM) | 4 µg/mL (≈ 4.03 µM) | 0.25 µg/mL (≈ 0.252 µM) | 8 µg/mL (≈ 8.05 µM) | 64 µg/mL (≈ 64.4 µM) |
| CC[C@@H]1OC(=O)[C@H](C)[C@@H](O[C@@H]2C[C@](C)(OC)[C@H](O)[C@@H](C)O2)[C@@H](C)[C@@H](O[C@@H]2O[C@H](C)C[C@H](N(C)C)[C@H]2O)[C@](C)(O)C[C@@H](C)CN(C)[C@H](C)[C@@H](O)[C@]1(C)O | 0.25 µg/mL (≈ 0.334 µM) | > 128 µg/mL | 0.12 µg/mL (≈ 0.16 µM) | 256 µg/mL (≈ 342 µM) | 1 µg/mL (≈ 1.34 µM) | 0.03 µg/mL (≈ 0.0401 µM) | 4 µg/mL (≈ 5.34 µM) | 0.25 µg/mL (≈ 0.334 µM) | ≥ 128 µg/mL |
| CC[C@H]1OC(=O)[C@@H](C)[C@H](O[C@@H]2C[C@](C)(OC)[C@H](OC(=O)NNC(=O)/C=C/c3ccc(Cl)cc3)[C@@H](C)O2)[C@H](C)[C@H](O[C@H]2O[C@@H](C)C[C@@H](N(C)C)[C@@H]2O)[C@@](C)(O)C[C@H](C)CN(C)[C@@H](C)[C@H](OC(=O)NCc2ccccc2)[C@@]1(C)O | 1 µg/mL (≈ 0.905 µM) | 4 µg/mL (≈ 3.62 µM) | 2 µg/mL (≈ 1.81 µM) | 2 µg/mL (≈ 1.81 µM) | 4 µg/mL (≈ 3.62 µM) | 0.5 µg/mL (≈ 0.453 µM) | 0.25 µg/mL (≈ 0.226 µM) | 0.5 µg/mL (≈ 0.453 µM) | 16 µg/mL (≈ 14.5 µM) |
| CC[C@@H]1OC(=O)[C@H](C)[C@@H](O[C@H]2C[C@@](C)(OC)[C@@H](OC(=O)NNC(=O)/C=C/c3ccccc3)[C@H](C)O2)[C@@H](C)[C@@H](O[C@@H]2O[C@H](C)C[C@H](N(C)C)[C@H]2O)[C@](C)(O)C[C@@H](C)CN(C)[C@H](C)[C@@H](OC(=O)NCc2ccccc2)[C@]1(C)O | 0.5 µg/mL (≈ 0.467 µM) | 2 µg/mL (≈ 1.87 µM) | 1 µg/mL (≈ 0.934 µM) | 4 µg/mL (≈ 3.74 µM) | 1 µg/mL (≈ 0.934 µM) | 0.5 µg/mL (≈ 0.467 µM) | 1 µg/mL (≈ 0.934 µM) | 0.5 µg/mL (≈ 0.467 µM) | 32 µg/mL (≈ 29.9 µM) |
